Experimental findings from ChEMBL document CHEMBL1157752, “Lessons learned from herbal medicinal products: the example of St. John's Wort (perpendicular)” (J Nat Prod, 2010) are described below.

One series addresses Cytochrome P450 3A4 (Homo sapiens, UniProt P08684).
Series [1] concerns Rattus norvegicus. Put plainly: Antidepressant activity in rat assessed as immobility time at 0.6 mg/kg, po by forced swimming test (reference value: 150.3 +/- 11.1 sec). In kind it is functional.
Series [2] relates to Rattus norvegicus. Put plainly: Antidepressant activity in rat assessed as immobility time at 1.3 mg/kg, po by forced swimming test (reference value: 150.3 +/- 11.1 sec). In kind it is functional. An outline of the steps:
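Rats received single compounds by mouth in a Porsolt forced swimming test. The read-out was immobility time in seconds, compared with a saline control, with imipramine 20 mg/kg po as the reference antidepressant. Values are mean ± SEM, n = 10 per group.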

Series [3] addresses Delta-type opioid receptor (Homo sapiens, UniProt P41143). Briefly: Binding affinity to delta opioid receptor.
The target of a further series is T1, D(4) dopamine receptor (Homo sapiens, UniProt P21917).
T1 sequence (P21917 whole entry): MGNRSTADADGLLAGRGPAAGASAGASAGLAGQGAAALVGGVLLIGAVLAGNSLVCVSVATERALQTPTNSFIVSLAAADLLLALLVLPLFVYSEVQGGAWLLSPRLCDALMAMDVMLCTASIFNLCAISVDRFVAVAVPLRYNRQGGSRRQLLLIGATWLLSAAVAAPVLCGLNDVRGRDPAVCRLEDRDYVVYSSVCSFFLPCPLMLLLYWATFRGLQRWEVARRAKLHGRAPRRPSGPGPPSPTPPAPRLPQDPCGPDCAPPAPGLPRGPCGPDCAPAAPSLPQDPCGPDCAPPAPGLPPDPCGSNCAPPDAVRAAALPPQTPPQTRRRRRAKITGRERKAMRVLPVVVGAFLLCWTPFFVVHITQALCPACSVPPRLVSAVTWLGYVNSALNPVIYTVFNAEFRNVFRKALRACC
Put plainly: Binding affinity to dopamine D4 receptor.

In series [4] the target is T2, Alpha-2C adrenergic receptor (Homo sapiens, UniProt P18825).
T2 sequence (P18825 whole entry): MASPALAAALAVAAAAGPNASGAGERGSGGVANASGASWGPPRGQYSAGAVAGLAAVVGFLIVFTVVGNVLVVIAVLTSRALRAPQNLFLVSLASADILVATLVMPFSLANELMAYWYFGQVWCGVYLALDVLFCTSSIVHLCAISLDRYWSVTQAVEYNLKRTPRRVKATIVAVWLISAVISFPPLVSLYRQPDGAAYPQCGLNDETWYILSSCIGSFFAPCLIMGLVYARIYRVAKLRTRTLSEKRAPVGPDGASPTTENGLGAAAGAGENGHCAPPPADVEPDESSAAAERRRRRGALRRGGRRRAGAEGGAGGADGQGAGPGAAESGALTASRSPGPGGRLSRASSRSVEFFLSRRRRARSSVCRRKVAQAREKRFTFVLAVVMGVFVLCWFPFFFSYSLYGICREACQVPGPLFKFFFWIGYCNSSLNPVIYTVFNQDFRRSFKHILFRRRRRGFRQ
Briefly: Binding affinity to adrenergic alpha2c receptor.

Series [5] deals with Rattus norvegicus. Put plainly: Antidepressant activity in rat assessed as immobility time at 20 mg/kg, po by forced swimming test (reference value: 158.7 +/- 8.9 sec). In kind it is functional. An outline of the steps: (§1)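 Rat forced swimming test (Porsolt): test substances given orally, and immobility time in seconds is recorded as mean ± SEM. Imipramine serves as the reference antidepressant.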

Series [6] relates to Rattus norvegicus. Put plainly: Antidepressant activity in rat assessed as immobility time at 20 mg/kg, po by forced swimming test (reference value: 169.6 +/- 19 sec). Format: functional. An outline of the steps:
as §1

Series [7] has as its system Rattus norvegicus. Briefly: Antidepressant activity in rat assessed as immobility time at 20 mg/kg, po by forced swimming test (reference value: 150.3 +/- 11.1 sec). Format: functional. An outline of the steps: as §1
For series [8], the system named is Rattus norvegicus. Briefly: Antidepressant activity in rat assessed as immobility time at 20 mg/kg, po by forced swimming test (reference value: 138.6 +/- 12 sec). Format: functional.
Series [9] relates to Rattus norvegicus. Put plainly: Antidepressant activity in rat assessed as immobility time at 0.6 mg/kg, po by forced swimming test (reference value: 169.6 +/- 19 sec). In kind it is functional. The gist of the method: as §1
Series [10] relates to Rattus norvegicus. Put plainly: Antidepressant activity in rat assessed as immobility time at 1.3 mg/kg, po by forced swimming test (reference value: 169.6 +/- 19 sec). In kind it is functional. An outline of the steps: as §1
For series [11], the system named is Rattus norvegicus. Put plainly: Antidepressant activity in rat assessed as immobility time at 2.6 mg/kg, po by forced swimming test (reference value: 169.6 +/- 19 sec). In kind it is functional. The gist of the method: as §1
Series [12] deals with Rattus norvegicus. Briefly: Antidepressant activity in rat assessed as immobility time at 5.2 mg/kg, po by forced swimming test (reference value: 169.6 +/- 19 sec). Format: functional. The gist of the method:
as §1

Series [13] has as its system Rattus norvegicus. Put plainly: Antidepressant activity in rat assessed as immobility time at 7.6 mg/kg, po by forced swimming test (reference value: 169.6 +/- 19 sec). Format: functional. The gist of the method: as §1
In series [14] the test system is Rattus norvegicus. Briefly: Antidepressant activity in rat assessed as immobility time at 0.08 mg/kg, po by forced swimming test (reference value: 158.7 +/- 8.9 sec). In kind it is functional. An outline of the steps:
as §1

In series [15] the test system is Rattus norvegicus. Briefly: Antidepressant activity in rat assessed as immobility time at […], po by forced swimming test (reference value: 158.7 +/- 8.9 sec). In kind it is functional.
The subject of series [16] is Rattus norvegicus. Briefly: Antidepressant activity in rat assessed as immobility time at 0.5 mg/kg, po by forced swimming test (reference value: 158.7 +/- 8.9 sec). In kind it is functional. An outline of the steps: as §1
The target of the next series is D(3) dopamine receptor (Homo sapiens, UniProt P35462). Briefly: Binding affinity to dopamine D3 receptor.
Series [17] deals with T3, Corticotropin-releasing factor receptor 1 (Homo sapiens, UniProt P34998).
T3 sequence (P34998 whole entry): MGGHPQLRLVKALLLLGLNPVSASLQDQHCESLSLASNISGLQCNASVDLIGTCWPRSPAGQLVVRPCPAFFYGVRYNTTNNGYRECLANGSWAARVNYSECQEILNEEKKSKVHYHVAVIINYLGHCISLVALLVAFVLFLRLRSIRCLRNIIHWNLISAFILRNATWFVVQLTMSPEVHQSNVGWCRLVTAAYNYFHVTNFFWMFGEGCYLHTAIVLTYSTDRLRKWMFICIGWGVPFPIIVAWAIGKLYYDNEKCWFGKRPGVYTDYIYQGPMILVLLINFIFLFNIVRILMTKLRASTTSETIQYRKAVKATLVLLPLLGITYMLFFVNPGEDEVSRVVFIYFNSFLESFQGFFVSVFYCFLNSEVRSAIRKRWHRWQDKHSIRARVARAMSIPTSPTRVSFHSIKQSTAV
Briefly: Inhibition of CRF1 receptor.

The target of series [18] is T3, Corticotropin-releasing factor receptor 1. Briefly: Inhibition of recombinant CRF1 receptor expressed in CHO cells assessed as inhibition of CRF-induced cAMP formation. In kind it is functional, cell-based.
Series [19] concerns Rattus norvegicus. Put plainly: Reduction in corticotropin-releasing hormone mRNA expression in rat hyphalamic paraventricular nucleus at 0.2 mg/kg, po, qd for 8 weeks. In kind it is functional. Further details: scale not given: the % may be the effect or the level left.
Series [20] relates to Rattus norvegicus. Briefly: Reduction in %5HT1A receptor mRNA expression in rat hippocampus at 0.2 mg/kg, po, qd for 8 weeks. In kind it is functional. On the set-up: scale not given: the % may be the effect or the level left.
A short description of series [21]: Plasma concentration in po dosed rat after 270 mins. Format: ADME, organism-based. An outline of the steps: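 Rats were fed the pure compound orally, and plasma concentration was followed over time, including the 270 min point. AUC was expressed relative to the compound given alone, set at 100%.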
Series [22] is described as follows: Permeability across apical to basolateral side in human Caco-2 cells. In kind it is ADME, cell-based. To be noted: read-out: permeability. An outline of the steps: (§2)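 Caco-2 colon adenocarcinoma cells were grown as monolayers in Transwell chambers, and compound was dosed to the apical or the basolateral side. Transport was measured apical to basolateral (absorption) and basolateral to apical (efflux). The result is given as apparent permeability in cm/s.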
On the technique in general: Caco-2 cells form a polarised layer with tight junctions and transporters.

A short description of series [23]: Permeability across basolateral to apical side in human Caco-2 cells. Format: ADME, cell-based. As to conditions: read-out: permeability. An outline of the steps: as §2

Chain of Cytochrome P450 3A4 (P08684 whole entry): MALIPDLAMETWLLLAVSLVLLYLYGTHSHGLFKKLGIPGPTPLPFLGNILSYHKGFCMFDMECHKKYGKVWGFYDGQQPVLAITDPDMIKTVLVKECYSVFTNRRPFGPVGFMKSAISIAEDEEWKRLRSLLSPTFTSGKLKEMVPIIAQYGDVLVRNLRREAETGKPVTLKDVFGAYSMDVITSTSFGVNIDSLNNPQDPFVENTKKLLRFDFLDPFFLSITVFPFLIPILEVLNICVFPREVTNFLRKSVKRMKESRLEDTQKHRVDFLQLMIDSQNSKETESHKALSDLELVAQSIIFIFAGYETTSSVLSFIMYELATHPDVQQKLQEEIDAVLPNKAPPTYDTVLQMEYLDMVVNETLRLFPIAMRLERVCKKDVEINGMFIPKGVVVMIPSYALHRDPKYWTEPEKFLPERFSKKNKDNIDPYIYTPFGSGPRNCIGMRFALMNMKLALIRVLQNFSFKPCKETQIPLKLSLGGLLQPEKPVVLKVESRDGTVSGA
Chain of Delta-type opioid receptor (P41143 whole entry): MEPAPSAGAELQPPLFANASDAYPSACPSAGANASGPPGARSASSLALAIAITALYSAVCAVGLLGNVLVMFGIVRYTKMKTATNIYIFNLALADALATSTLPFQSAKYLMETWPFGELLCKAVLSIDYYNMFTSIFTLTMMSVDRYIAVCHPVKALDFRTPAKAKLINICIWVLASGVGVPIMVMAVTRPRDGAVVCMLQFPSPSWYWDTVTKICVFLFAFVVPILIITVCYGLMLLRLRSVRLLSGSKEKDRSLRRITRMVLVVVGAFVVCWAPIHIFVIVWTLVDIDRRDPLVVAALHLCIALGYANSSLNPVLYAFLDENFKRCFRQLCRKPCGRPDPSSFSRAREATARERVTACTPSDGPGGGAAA
Chain of D(3) dopamine receptor (P35462 whole entry): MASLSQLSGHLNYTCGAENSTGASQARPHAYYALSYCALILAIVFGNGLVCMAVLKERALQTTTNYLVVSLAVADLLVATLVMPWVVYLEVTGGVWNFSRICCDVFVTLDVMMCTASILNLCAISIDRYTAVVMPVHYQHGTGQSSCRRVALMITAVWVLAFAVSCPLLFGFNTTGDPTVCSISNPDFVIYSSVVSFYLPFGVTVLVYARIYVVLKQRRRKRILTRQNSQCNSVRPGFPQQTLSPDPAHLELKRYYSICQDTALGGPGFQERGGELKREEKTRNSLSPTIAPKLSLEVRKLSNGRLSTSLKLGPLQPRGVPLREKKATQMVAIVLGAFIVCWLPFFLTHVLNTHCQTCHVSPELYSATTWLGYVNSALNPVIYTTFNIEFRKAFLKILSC

As a reminder, the IC50 is the concentration that gives 50% inhibition. On to `O=c1c(-c2c(O)cc(O)c3c(=O)cc(-c4ccc(O)cc4)oc23)c(-c2ccc(O)cc2)oc2cc(O)cc(O)c12`, for which inhibition against Cytochrome P450 3A4 was half-maximal at 0.08 µM (IC50).
With `C[C@@H]1O[C@@H](O[C@H]2C(=O)c3c(O)cc(O)cc3O[C@@H]2c2ccc(O)c(O)c2)[C@H](O)[C@H](O)[C@H]1O` [ASTILBIN], the Time in the series with Rattus norvegicus [1] was found to be 148.6 s; in the series on Rattus norvegicus [2] it was 163.7 s.
Usually Ki stands for a measure of affinity in units of concentration, obtained from inhibition or displacement. As for `O=c1cc(-c2ccc(O)c(-c3c(O)cc(O)c4c(=O)cc(-c5ccc(O)cc5)oc34)c2)oc2cc(O)cc(O)c12` [AMENTOFLAVONE], the affinity in [3] corresponds to a Ki of 0.0365 µM.
Turning to `C[C@@H]1O[C@@H](Oc2c(-c3ccc(O)c(O)c3)oc3cc(O)cc(O)c3c2=O)[C@H](O)[C@H](O)[C@H]1O` [QUERCITRIN], the Time in the series with Rattus norvegicus [1] was found to be 149.9 s; in the series on Rattus norvegicus [2], 162.3 s.
With `O=c1c(O)c(-c2ccc(O)c(O)c2)oc2cc(O)cc(O)c12` [QUERCETIN], the affinity at D(4) dopamine receptor corresponds to a Ki of 7.85 µM.
As for `O=C(O)[C@H]1O[C@@H](Oc2c(-c3ccc(O)c(O)c3)oc3cc(O)cc(O)c3c2=O)[C@H](O)[C@@H](O)[C@@H]1O` [MIQUELIANIN], in [4], the Ki was 4.06 µM.
For `O=c1c(O[C@@H]2O[C@H](CO)[C@@H](O)[C@H](O)[C@H]2O)c(-c2ccc(O)c(O)c2)oc2cc(O)cc(O)c12` [ISOQUERCETIN], in the series with Rattus norvegicus [1], the Time worked out at 100.4 s.
For the compound `CN(C)CCCN1c2ccccc2CCc2ccccc21` [IMIPRAMINE], the Time in the series on Rattus norvegicus [5] is listed as 97.1 s; in the series on Rattus norvegicus [6], 95.4 s; with Rattus norvegicus [7], 86.1 s; in the series on Rattus norvegicus [8] it was 77.5 s.
For `O=c1c(O[C@@H]2O[C@H](CO)[C@H](O)[C@H](O)[C@H]2O)c(-c2ccc(O)c(O)c2)oc2cc(O)cc(O)c12` [HYPEROSIDE], the Time came out at 101.2 s in the series on Rattus norvegicus [9]; 109.5 s in the series with Rattus norvegicus [10]; 133.7 s with Rattus norvegicus [11]; 149.2 s in the series with Rattus norvegicus [12]; 158.8 s in the series with Rattus norvegicus [13].
In the case of `Cc1cc(O)c2c(=O)c3c(O)cc(O)c4c5c(O)cc(O)c6c(=O)c7c(O)cc(C)c8c1c2c(c34)c(c78)c65` [HYPERICIN], the Time in the series with Rattus norvegicus [14] was 154.7 s; in the series with Rattus norvegicus [15], 110.2 s; in the series on Rattus norvegicus [16], 147.8 s. This compound came in with a Ki on D(3) dopamine receptor of 0.0345 µM. Further, the results for the half-maximal inhibitory concentration (IC50) (in series [17]; in series [18]; at Cytochrome P450 3A4) were 0.3 µM, 0.3 µM and 8.7 µM, respectively. Moreover, the Activity in the series on Rattus norvegicus [19] was 16%; in the series on Rattus norvegicus [20], 11%. Besides, in series [21], the concentration at 4.5 h worked out at 6 ng/mL. For the same compound, the Papp A→B in series [22] worked out at 2.5 nm/s. Moreover, in [23], the Papp B→A is 120 nm/s.
